Screening results from PubChem BioAssay.
NR1D1 modulator = modulates human Rev-erb alpha binding to DNA; P20393; Rev-erbα–FITC-DNA binding, fluorescence polarization, 90 min; activity, % at 10 µM; 370,000 compounds, 0.79% hits;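 active = activity above about 14%, limit read from the data; passing the limit was not always enough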;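 note: 0% = DMSO wells with 35 nM protein and 100% = DMSO wells with 750 nM protein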
PG9 binder = PG9 antibody binding by small molecule. inhibition, % at 6.7 µM. TR-FRET gp120-PG9 antibody binding. 360,000 compounds, 0.43% hits; in the data active = inhibition above about 8.5%
NR2E3 ag-1 = NR2E3 (human) agonism; GST-NR2E3/biotin-RetCOR TR-FRET, 1536-well; inhibition of corepressor binding, % at 4.78 µM; 320,000 compounds, 0.12% hits; AID 2300; Q9Y5X4;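 active = percent inhibition above the cutoff of mean plus 3 SD of all tested compounds, set per screening campaign, cut at about 20% in these data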;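 note: 0% = DMSO wells and 100% = biotin wells as full block of FRET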
Target sequence (Q9Y5X4 whole entry, looked up): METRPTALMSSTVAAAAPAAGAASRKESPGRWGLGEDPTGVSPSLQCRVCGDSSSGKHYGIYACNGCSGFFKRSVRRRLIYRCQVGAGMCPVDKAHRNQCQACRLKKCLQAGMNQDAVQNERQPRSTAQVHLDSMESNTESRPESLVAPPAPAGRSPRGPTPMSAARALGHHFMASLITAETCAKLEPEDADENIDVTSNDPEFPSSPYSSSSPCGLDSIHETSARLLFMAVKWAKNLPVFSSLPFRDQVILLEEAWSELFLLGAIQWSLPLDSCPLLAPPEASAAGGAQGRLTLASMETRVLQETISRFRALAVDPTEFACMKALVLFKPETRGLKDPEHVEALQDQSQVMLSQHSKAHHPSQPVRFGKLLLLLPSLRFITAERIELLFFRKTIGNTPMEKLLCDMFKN
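System: GST-tagged NR2E3 plus biotinylated RetCOR corepressor; Amount: 1.35 nM GST-tagged NR2E3 final; Dosing: single nominal compound dose of 4.8 µM; Schedule: 5 h incubation at 4 °C; Technique: TR-FRET with europium anti-GST and streptavidin-D2, 340 nm excitation; Controls: biotin wells as high control, 0.6% DMSO wells as low control.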
NR2E3 ag-2 = human photoreceptor-specific nuclear receptor agonism | Q9Y5X4 | CHO-S Gal4-NCOR/VP16-NR2E3 two-hybrid, luciferase | inhibition of corepressor binding, % at 3.98 µM | 360,000 compounds, 0.35% hits | AID 602229;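 active = inhibition above the mean of all tested compounds plus 3 SD, cut at about 70% in these data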;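 note: 0% = DMSO with NR2E3 transfected cells and 100% = cells lacking NR2E3 construct; higher means lower luciferase signal from less NR2E3 corepressor binding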
NR1D1 mod conf = confirmation of modulators of human Rev-erb alpha DNA binding; AID 1259319; shares compounds with NR1D1 modulator; Rev-erb alpha FITC-DNA binding, fluorescence polarization, 90 min; activation, % at 25 µM; 3,000 compounds, 61% hits;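 active = activation at or above a set limit, or at least 3 SD above the negative control mean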;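 note: 0% = 35 nM protein with DMSO and 100% = 750 nM protein high control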
RORg DNA counter = affects RORgamma DNA binding in a Rev-erb alpha counter-screen. shares compounds with NR1D1 modulator. 910 compounds, 8% hits. purified RORgamma protein-FITC-DNA binding, fluorescence polarization. IC50, µM;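 active = Compounds whose fitted half-maximal concentration for disrupting protein-DNA binding is below 10 micromolar; the record names Rev-erb in its text, so the target is in doubt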
* marks the source's active call; other numbers are inactive results; i = inactive; x = no result given. The list is not random: actives were taken first. Their share in the collection is about 1.5%.

SMILES | NR1D1 modulator | PG9 binder | NR2E3 ag-1 | NR2E3 ag-2 | NR1D1 mod conf | others
Cc1ccccc1C(=O)NC1CCN(C(=O)N(c2ccccc2)c2ccccc2)CC1 | -3 | -2 | -1 | 2 | x
COc1cc(-c2nc3sc(C)c(C)c3c(=O)o2)cc(OC)c1OC | 31* | 1 | 0 | 14 | 18
COC(=O)[C@]12C[C@H](CC(=O)N3CCN(C(=O)C4CC4)CC3)C(=O)N(CCc3ccc(OC)c(OC)c3)C1=C[C@H](COCc1ccccc1)O[C@@H]2C | 16 | x | x | x | x
Fc1cccc2sc(Nc3nc4cc5c(cc4s3)OCCO5)nc12 | 34* | -2 | 3 | -57 | 35* | RORg DNA counter=>40
NC1=CC(=O)c2cccc3cccc1c23 | x | x | -4 | x | x
CCSc1nnc(-c2ccc(Cl)cc2)c2ccccc12 | 239* | 1 | 3 | -4 | 289* | RORg DNA counter=>40
Cc1cc(NC(=O)C(C)Sc2nc(-c3cccs3)nc3ccccc23)no1 (stereo not given) | 42* | 5 | x | -14 | 13
CCc1ccc(C(=O)NNC(=O)c2cccc(S(=O)(=O)N3CCN(C)CC3)c2)cc1 | -2 | -2 | x | -25 | x
Cc1ccc(-c2c(NC(=O)Nc3ccccc3)nc3ncccn23)cc1 | 8 | x | x | x | x
CC(=O)c1ccc(S(=O)(=O)NCCC(=O)OCC(=O)N2CCCC2=O)cc1 | -1 | -1 | 2 | 2 | x
C=CCn1c(=NC(=O)c2ccco2)sc2cc(C(=O)OCC)ccc21 | 29* | 6 | -1 | -49 | 23*
CCOc1ccc(NC(=O)c2sc3nc(N4CCOCC4)c4c(c3c2N)CC(C)(C)OC4)cc1 | 33* | 0 | 1 | 3 | 14
COc1cc(OC)c(NC(=O)c2sc3ncn(CC(=O)N4CCN(c5ccccn5)CC4)c(=O)c3c2C)cc1Cl | 22 | 9 | -2 | 5 | x
N#C/C(=C/c1ccc(N2CCOCC2)o1)C(=O)Nc1ccccc1 | 53* | -16 | x | -134 | 26*
CC(C)C[C@H]1COc2cccc(F)c2S(=O)(=O)N1Cc1cn(Cc2ccc(Cl)cc2)nn1 | -7 | x | x | x | x
C[C@]12CCC(=O)C=C1CCC1C2[C@@H](O)C[C@@]2(C)C1CC[C@]2(O)C(=O)COC(=O)CCC(=O)O (stereo not given in full) | 0 | x | x | x | x
CCc1noc(C)c1C(=O)Nc1nc(-c2ccc(Cl)cc2Cl)c(C)s1 | 32* | 4 | -4 | -1 | 25*
COC(=O)c1c(NC(=O)CN2C(=O)NC3(CCC(C(C)(C)C)CC3)C2=O)sc2c1CCCCC2 (stereo not given) | 13 | 0 | 4 | -3 | x
COc1ccc(/C=C2/SC(=S)N(Cc3ccccc3)C2=O)cc1O | -5 | 1 | x | -22 | x
Cc1ccc(-c2nn3c(C)nnc3s2)cc1NC(=O)c1ccc(-c2ccc(Cl)cc2Cl)o1 | 124* | 1 | -3 | -18 | 186* | RORg DNA counter=i
Cc1cc(Br)cn2c(Cc3ccccc3)c(-c3ccc(Cl)cc3)nc12 | 25* | 1 | x | 5 | 12*
COc1ccc(CNC(=O)CSc2nnnn2C)cc1OC | 31* | -2 | -2 | -4 | -2
COc1ccc(-c2c(C(F)(F)F)oc3cc(OCC(=O)Nc4ccccc4C(F)(F)F)ccc3c2=O)cc1OC | 37* | -2 | 2 | -29 | 20*
COc1ccccc1CNc1nc2cc(-c3ccccc3C)sc2c(=O)n1C | 2 | 1 | x | 3 | x
COc1ccc(-c2oc3ccc(-c4cc(OC)c(OC)c(OC)c4)cc3c2C(=O)c2ccc(OC)nc2)cc1 | 22* | 1 | 0 | 10 | 3
SMILES | NR1D1 modulator | PG9 binder | NR2E3 ag-1 | NR2E3 ag-2 | NR1D1 mod conf | others
COc1ccc(-c2sc3cc4c(cc3c2-c2ccc3c(c2)OCCO3)OCO4)cc1 | 18* | 0 | x | -26 | 2
O=C(COc1ncnc2c(Cl)cc(Cl)cc12)NC1CCCCCC1 | 30* | -1 | -4 | -17 | 32* | RORg DNA counter=1.3*
Cc1cc(N2CCOCC2)n2nc(C)c(-c3ccc(Cl)cc3)c2n1 | 26* | 1 | 4 | -40 | -1
Clc1ccccc1-c1nn2c(-c3cc(-c4ccccc4)n[nH]3)nnc2s1 | 30* | x | x | x | 44* | RORg DNA counter=>40
CC(=O)c1cccc(S(=O)(=O)N2CCC(C(=O)NC3CCCC3)CC2)c1 | 2 | -5 | x | 10 | x
Nc1ncn([C@@H]2O[C@H](CO)[C@H](O)C2O)c(=O)n1 (stereo not given in full) | 0 | x | x | x | x
CCn1c(C)c(C2=CCN(S(=O)(=O)c3ccccc3)CC2)c2ccccc21 | 28* | 1 | 1 | -16 | 26*
